# Measurements from ChEMBL document CHEMBL1154873, “Synthesis and evaluation of the alpha-glucosidase inhibitory activity of 3-[4-(phenylsulfonamido)benzoyl]-2H-1-benzopyran-2-one derivatives” (Eur J Med Chem, 2010).
# Experiment: inhibition of yeast alpha-glucosidase pretreated for 10 mins before maltose challenge measured after 10 mins
# Design: species or system Saccharomyces cerevisiae
# How it was run: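 0.02 U α-glucosidase with compound in 67 mM potassium phosphate, pH 6.8, preincubated 37 °C 10 min. 0.1 M maltose added, then room temperature 10 min. Glucose detected colorimetrically at A490 against no-compound and no-enzyme/no-compound blanks. Compounds giving over 50% inhibition were retested at eight threefold-diluted concentrations in duplicate, and IC50 was derived by curve fitting.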
row,IC50,Structure (SMILES)
1,> 30 µM,O=C(c1ccc(NS(=O)(=O)c2ccccc2)cc1)c1cc2cc(Cl)ccc2oc1=O
2,> 30 µM,COc1cc2cc(C(=O)c3ccc(NS(=O)(=O)c4ccccc4)cc3)c(=O)oc2cc1OC
3,> 30 µM,Cc1ccc(S(=O)(=O)Nc2ccc(C(=O)c3cc4cc(Br)ccc4oc3=O)cc2)cc1
4,3.28 µM,O=C(c1ccc(NS(=O)(=O)c2ccccc2)cc1)c1cc2ccccc2oc1=O
5,5.77 µM,O=C(c1ccc(NS(=O)(=O)c2ccccc2)cc1)c1cc2ccc(O)cc2oc1=O
6,7.73 µM,Cc1ccc(S(=O)(=O)Nc2ccc(C(=O)c3cc4cc(Br)cc(Br)c4oc3=O)cc2)cc1
7,10.1 µM,Cc1ccc(S(=O)(=O)Nc2ccc(C(=O)c3cc4cc(C(C)(C)C)cc(C(C)(C)C)c4oc3=O)cc2)cc1
8,> 30 µM,COc1ccc2cc(C(=O)c3ccc(NS(=O)(=O)c4ccc(C)cc4)cc3)c(=O)oc2c1
9,1.12 µM,Cc1ccc(S(=O)(=O)Nc2ccc(C(=O)c3cc4ccc(O)cc4oc3=O)cc2)cc1
10,> 30 µM,O=C(c1ccc(NS(=O)(=O)c2ccccc2)cc1)c1cc2cc(Br)ccc2oc1=O
11,> 30 µM,O=C(c1ccc(NS(=O)(=O)c2ccccc2)cc1)c1cc2cc(Br)cc(Br)c2oc1=O
12,7.13 µM,CC(C)(C)c1cc(C(C)(C)C)c2oc(=O)c(C(=O)c3ccc(NS(=O)(=O)c4ccccc4)cc3)cc2c1
13,> 30 µM,COc1ccc2cc(C(=O)c3ccc(NS(=O)(=O)c4ccccc4)cc3)c(=O)oc2c1
14,3.58 µM,Cc1ccc(S(=O)(=O)Nc2ccc(C(=O)c3cc4ccccc4oc3=O)cc2)cc1
15,4.6 µM,Cc1ccc(S(=O)(=O)Nc2ccc(C(=O)c3cc4cc(F)ccc4oc3=O)cc2)cc1
16,26.7 µM,Cc1ccc(S(=O)(=O)Nc2ccc(C(=O)c3cc4cc(Cl)ccc4oc3=O)cc2)cc1
17,0.347 µM,CCN(CC)c1ccc2cc(C(=O)c3ccc(NS(=O)(=O)c4ccc(C)cc4)cc3)c(=O)oc2c1
18,0.0645 µM,COc1cc2cc(C(=O)c3ccc(NS(=O)(=O)c4ccc(C)cc4)cc3)c(=O)oc2cc1O
19,5.59 µM,COc1cc2cc(C(=O)c3ccc(NS(=O)(=O)c4ccc(C)cc4)cc3)c(=O)oc2cc1OC
20,7.18 µM,O=C(c1ccc(NS(=O)(=O)c2ccccc2)cc1)c1cc2cc(F)ccc2oc1=O
21,0.294 µM,CCN(CC)c1ccc2cc(C(=O)c3ccc(NS(=O)(=O)c4ccccc4)cc3)c(=O)oc2c1
22,0.199 µM,COc1cc2cc(C(=O)c3ccc(NS(=O)(=O)c4ccccc4)cc3)c(=O)oc2cc1O
